Many of the other results were omitted from the sample, so hits are more common in it than they were.
PvdQ acylase: blocks Pseudomonas aeruginosa PvdQ acylase activity; purified PvdQ acylase, fluorescence plate reader; inhibition, % at 10 µM; AID 488965; hit rate 0.063% among 340,000; in the data active = inhibition above about 30%, passing the limit was not always enough
XBP1 UPR activ: activators of adaptive arm of unfolded protein response (XBP1). CHO-XBP1 luciferase reporter, IRE1-XBP1 UPR activation, luminescence; percent of tunicamycin response, DMSO as zero. activation, % at 20 µM. hit rate 0.33% among 330,000;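 active = versus positive control, 20 µM dose yields 30% or more activation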
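Material: CHO-XBP1 cells stably carrying IRE1-XBP1-driven luciferase reporter / Amount: 1000 cells per well / Compound: 20 µM, 1% DMSO / Times: 6 h treatment, 37 °C / Detection: luciferase luminescence / Measure: % activation of reporter signal versus tunicamycin and DMSO controls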
CHOP UPR activ: apoptotic UPR (CHOP) activation; activation, % at 10 µM; hit rate 0.34% among 330,000; CHO-CHOP luciferase reporter, luminescence; percent of tunicamycin response over DMSO baseline; AID 449763;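 active = at 10 µM dose, activation of 40% or more, normalized to positive control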
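measured by = luciferase luminescence | assay system = CHO-CHOP cells, stable luciferase reporter of PERK-eIF2a-CHOP signalling | amount = 500 reporter cells seeded per well | timing = 6 h compound exposure at 37 °C after overnight seeding | controls = positive tunicamycin 10 µg/mL, negative DMSO alone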
CHOP inhibitor: inhibitors of CHOP induction in ER stress response. CHO-K1 CHOP-promoter luciferase, tunicamycin-induced, 15-18 h. inhibition, % at 10 µM. hit rate 3.8% among 220,000;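 active = compounds that reduced the stress-induced luciferase reporter signal by more than about 70% of percent inhibition, limit read from the data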
Large screens that a line does not name were inactive.

CN(C(=O)COc1ccccc1C(=O)NCCOc1ccccc1)c1ccccc1	CHOP inhibitor 79
CCN1/C(=C/C=C/c2oc3ccc4ccccc4c3[n+]2CC)Oc2ccc3ccccc3c21	CHOP inhibitor 70 (no result: PvdQ acylase)
Cc1ccccc1OCC(O)CN1CCN(c2ccc(Cl)cc2)CC1 (stereo not given)	CHOP inhibitor 82
CCCn1cc(CN2CCC(n3nccc3NC(=O)c3ccccc3)CC2)c(C)n1	none (no result: CHOP inhibitor)
COc1ccc(/C=N\NC(=O)COc2ccccc2Cl)cc1Cn1nc(C)cc1C	CHOP inhibitor 80.7
COC(=O)C1=C(C(=O)OC)SC2(S1)C(C(=O)OC)=C(C(=O)OC)SC1=C2c2cc(C)ccc2NC1(C)C	CHOP inhibitor 73
Cc1ccnc(NS(=O)(=O)c2ccc(N)cc2)n1	none
CCOc1ccccc1/C=N/NC(=O)c1nnn(-c2nonc2N)c1CN1CCC(C)CC1	none (no result: CHOP inhibitor)
Cc1ccc(-n2ncc3c(N4CCN(c5ccccc5)CC4)ncnc32)c(C)c1	CHOP inhibitor 84.4
CCc1nc(N2CCC(C)CC2)c2oc3ccccc3c2n1	CHOP inhibitor 70.2
C#C[C@]1(O)CC[C@H]2[C@@H]3CCc4cc(OC)ccc4[C@H]3CC[C@@]21C	CHOP inhibitor 70.1
CC(C)c1ccc(/C=c2\sc3nc(-c4ccncc4)nn3c2=O)cc1	CHOP inhibitor 70.9
CCOc1cc(C)cc2oc(=O)cc(-c3ccccc3)c12	none
CCOc1cc(/C=N/NC(N)=O)cc(Br)c1OCc1ccccc1	none (no result: CHOP inhibitor)
Cc1ccc(C)c(N2CCN(C(=O)CCC(=O)Nc3nnc(C(F)(F)F)s3)CC2)c1	none (no result: CHOP inhibitor)
Oc1cccc(/C=N/Nc2cc(N3CCCC3)nc(N3CCCC3)n2)c1	CHOP inhibitor 79
Cc1cccc2c1cnn2C(=O)CCC(=O)N1CCC(C)CC1	none (no result: CHOP inhibitor)
CN(C)C/C=C/C(O)(c1ccccc1)c1ccccc1	none
Cc1ccc(SCC(=O)Nc2ccc(-c3nnc(-c4ccco4)o3)cc2)cc1	CHOP inhibitor 75.5
COc1ccc(-c2cc(C)no2)cc1S(=O)(=O)Nc1cccc(CN2CCCC2)c1	none (no result: CHOP inhibitor)
COC(=O)c1cc(Cl)c(NC(=O)/C=C/c2ccc(Cl)cc2Cl)cc1OC	CHOP inhibitor 83.7
CCc1c(C(=O)Nc2ccncc2)csc1C	CHOP inhibitor 70.8
Cc1ccc(-c2csc(/C=C3\SC(C)C(=O)N3CC(=O)Nc3ccccc3F)n2)cc1 (stereo not given)	CHOP inhibitor 93
C=CCn1c(SCC(=O)Nc2sccc2C(N)=O)nc2ccc(Cl)cc2c1=O	CHOP inhibitor 77.9
COc1ccc2[nH]c3c4c(ccc3c2c1)C(=O)C=CC4=O	CHOP inhibitor 89
CCOc1cc(N2CCOCC2)c(OCC)cc1NC(=O)COc1ncnc2ccccc12	none
Cc1nn(C(=O)c2ccco2)c(C)c1Sc1ccccc1	CHOP inhibitor 93
CCCCCCn1c(CN2CCCCC2CC)nc2c1c(=O)n(C)c(=O)n2C (stereo not given)	CHOP inhibitor 92.3
CC(Nc1cc(N2CCCC2)ccc1[N+](=O)[O-])c1ccccc1 (stereo not given)	none
OC(COCc1ccc(Cl)cc1)CN1CCN(CC(O)COCc2ccc(Cl)cc2)CC1 (stereo not given)	CHOP inhibitor 88
Nc1nc(NC(=O)c2ccccc2)nn1-c1ccccc1	none
CC1CCCC(NC(=O)Nc2cccs2)C1C (stereo not given)	none
CC(C)C[C@H](NC(=O)c1[nH]cnc1C(=O)Nc1ccc(CNC(=O)OC(C)(C)C)cc1)C(=O)OC(C)(C)C	CHOP inhibitor 84
COc1ccc(Cn2c(C)c(C)c(C#N)c2NC(=O)Nc2cccc(Cl)c2)cc1	CHOP inhibitor 81
COc1ccc(S(=O)(=O)N(Cc2ccccc2)Cc2nc3ccccc3c(=O)[nH]2)cc1	CHOP inhibitor 71.8
Cc1ccc(-c2nc(N)sc2-c2ccccc2)cc1C	CHOP inhibitor 86.7
O=C(NNC(=O)C1CCCN(c2ncccn2)C1)c1ccncc1 (stereo not given)	none
CCOC(=O)C1=C(COC(=O)CCNS(=O)(=O)c2ccc(NC(C)=O)cc2)NC(=O)NC1C (stereo not given)	none (no result: CHOP inhibitor)
COc1ccc(/C=C/c2ccc3cccc(O)c3n2)cc1Br	none (no result: CHOP inhibitor)
COc1ccc(C(=O)NCC(C)(C)SCc2c(C)cc(C)cc2C)cc1	CHOP inhibitor 73.4
O=C(CSc1nnc(C2CC2)n1C1CC1)Nc1cccc(Br)c1	none (no result: CHOP inhibitor)
Cc1nn(C)c(C)c1/C=C(/C(=O)C(C)(C)C)n1cncn1	none
CCCCOC(=O)c1ccc(NC(C)=O)cc1	none
CCOC(=O)C1=C(Cn2cnc3ccccc32)NC(=O)NC1c1cc(C)ccc1C (stereo not given)	CHOP inhibitor 88.7
Nc1ccc(-c2nc3c(Cl)cc(N)cc3[nH]2)cc1	CHOP inhibitor 88
O=C(/C=C/c1ccccc1)NC(NC(=S)Nc1ccc(Cl)cc1Cl)C(Cl)(Cl)Cl (stereo not given)	CHOP inhibitor 80.9
CCCCc1nc2sc3c(SCC(=O)NCc4ccco4)ncnc3c2c2c1CCC2	CHOP inhibitor 86.1
CCCN(CCC)S(=O)(=O)c1ccc(C(=O)NCc2n[nH]c(=S)n2-c2ccc(Cl)c(Cl)c2)cc1	none
COc1ccc(CC(=O)Nc2ccccc2C(=O)N2CCCC2)cc1	none (no result: CHOP inhibitor)
CC(C)(C)OC(=O)[C@H](Cc1ccccc1)NC(=O)c1nc[nH]c1C(=O)NCC(=O)OCc1ccccc1	none (no result: CHOP inhibitor)
COc1ccc(C(=O)N(Cc2ccco2)Cc2cccs2)c(O)c1	none
Cc1ccc(NCc2nnc(SCC(=O)Nc3ncc(C)s3)n2Cc2ccco2)c(C)c1	CHOP inhibitor 93.6
CCOC(=O)c1c(NC(=O)CSc2ncnc3ccccc23)sc(C(C)=O)c1C	CHOP inhibitor 75
CCCCNC(=O)N1CCN(Cc2ccc(F)cc2)CC1	none
O=C1c2oc3ccccc3c(=O)c2C(c2cccs2)N1CCCN1CCOCC1 (stereo not given)	CHOP inhibitor 79.8
COc1ccc(C2N(c3ccc(C)cc3)CCN2c2ccc(C)cc2)cc1O	CHOP inhibitor 95.5
CCOC(=O)c1c(NC(=O)COc2ncnc3ccccc23)sc(C)c1CC	none
Cc1nc([N+](=O)[O-])cn1CC(=O)c1ccc(Cl)cc1	none (no result: CHOP inhibitor)
Brc1ccc(-c2nnc(-c3ccco3)o2)cc1	PvdQ acylase 90.1
Cc1ccc2c(c1)c1c(n2CC(O)Cn2c(C)nc3ccccc32)/C(=N\O)CCC1 (stereo not given)	CHOP inhibitor 87
Cc1ccc(-n2nc(C)c3c2OC(N)=C(C#N)C3c2ccc(F)cc2)cc1 (stereo not given)	CHOP inhibitor 83
O=C(c1cccc(F)c1)N1CCN(C(=O)c2cc(-c3ccc(Cl)cc3Cl)on2)CC1	CHOP inhibitor 74
O=C(O)CNS(=O)(=O)c1c(Cl)cccc1Cl	none
O=C(/C=C\Nc1ccc2c(c1)OCO2)c1ccccn1	CHOP inhibitor 95
COc1cccc(CN2CC(C(=O)NCCn3ccc(C)n3)CCC2=O)c1 (stereo not given)	none (no result: CHOP inhibitor)
CC(=O)N1N=C(c2ccc(C)cc2)OC1c1ccc(C)cc1 (stereo not given)	CHOP inhibitor 75

Assay outcomes (PubChem)
